Source: ChEMBL document CHEMBL3046199, “Synthesis and antiviral activities of pyrazole derivatives containing an oxime moiety” (J Agric Food Chem, 2008)

How the values were obtained:
Tobacco mosaic virus [1] = experiment: In vivo antiviral activity against Tobacco mosaic virus (TMV) infected left side of tobacco leaves assessed as protective effect at 500 ug/ml treated 12 hr before viral inoculation measured at 3-4 days after viral challenge; type: functional
Summary of the method: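 TMV purified from inoculated N. tabacum upper leaves (ground in phosphate buffer, filtered, centrifuged at 10000g, twice PEG-treated, all at 4 °C), concentration from A260. Compound solution smeared on left half of same-age N. tabacum leaves, solvent on right half as control. Leaves inoculated 12 h later by brush with 6 × 10^-3 mg/mL TMV over silicon carbide. Local lesions counted 3-4 days post-inoculation, three repetitions. Inhibition % = (control lesions − treated lesions)/control lesions × 100.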

Tobacco mosaic virus [2] = experiment: In vivo antiviral activity against Tobacco mosaic virus (TMV) infected left side of tobacco leaves assessed as curative effect at 500 ug/ml treated after viral inoculation measured at 3-4 days after viral challenge; type: functional
Tobacco mosaic virus [3] = experiment: In vivo antiviral activity against Tobacco mosaic virus (TMV) infected left side of tobacco leaves assessed as inactivation effect at 500 ug/ml co-incubated with virus for 30 min before inoculation onto leaves measured at 3-4 days after viral challenge; type: functional
Tobacco mosaic virus [4] = experiment: In vivo antiviral activity against Tobacco mosaic virus (TMV) infected left side of tobacco leaves assessed as inactivation effect at 125 ug/ml co-incubated with virus for 30 min before inoculation onto leaves measured at 3-4 days after viral challenge; type: functional
Tobacco mosaic virus [5] = experiment: In vivo antiviral activity against Tobacco mosaic virus (TMV) infected left side of tobacco leaves assessed as inactivation effect at 250 ug/ml co-incubated with virus for 30 min before inoculation onto leaves measured at 3-4 days after viral challenge; type: functional
Tobacco mosaic virus [6] = experiment: In vivo antiviral activity against Tobacco mosaic virus (TMV) infected left side of tobacco leaves assessed as inactivation effect co-incubated with virus for 30 min before inoculation onto leaves measured at 3-4 days after viral challenge; type: functional, organism-based
Tobacco mosaic virus [7] = experiment: In vivo antiviral activity against Tobacco mosaic virus (TMV) infected left side of tobacco leaves assessed as inactivation effect at 62.5 ug/ml co-incubated with virus for 30 min before inoculation onto leaves measured at 3-4 days after viral challenge; type: functional
Tobacco mosaic virus [8] = experiment: In vivo antiviral activity against Tobacco mosaic virus (TMV) infected left side of tobacco leaves assessed as inactivation effect at […] ug/ml co-incubated with virus for 30 min before inoculation onto leaves measured at 3-4 days after viral challenge; type: functional

Structure (SMILES) | Activity (Tobacco mosaic virus [1]) | Activity (Tobacco mosaic virus [2]) | Activity (Tobacco mosaic virus [3]) | Activity (Tobacco mosaic virus [4]) | Activity (Tobacco mosaic virus [5]) | EC50 (Tobacco mosaic virus [6]) | Activity (Tobacco mosaic virus [7]) | Activity (Tobacco mosaic virus [8])
Cc1ccc(-n2nc(C)c(/C=N/OCc3ccc(Cl)nc3)c2Sc2ccc(F)cc2)cc1 | 31% | 22% | 56.6% |  |  |  |  | 
Cc1ccc(Sc2c(/C=N/OCc3ccc(Cl)nc3)c(C)nn2-c2ccc(C)cc2)cc1 | 15.7% | 32.1% | 61% |  |  |  |  | 
Cc1ccc(-n2nc(C)c(/C=N/OCc3c(C)nn(-c4ccc(Cl)cc4)c3Cl)c2Sc2ccc(F)cc2)cc1 | 19% | 31.9% | 43% |  |  |  |  | 
Cc1nn(-c2ccccc2)c(Sc2ccc(F)cc2)c1/C=N/OCc1c(C)nn(-c2ccc(Cl)cc2)c1Cl | 32% | 35.6% | 55.9% |  |  |  |  | 
Cc1ccc(Sc2c(/C=N/OCc3c(C)nn(-c4ccc(C)cc4)c3Cl)c(C)nn2-c2ccc(C)cc2)cc1 | 44.8% | 38.9% | 51.2% |  |  |  |  | 
Cc1ccc(-n2nc(C)c(CO/N=C/c3c(C)nn(-c4ccc(C)cc4)c3Sc3ccc(F)cc3)c2Cl)cc1 | 41% | 22% | 50.9% |  |  |  |  | 
Cc1ccc(Sc2c(/C=N/OCc3c(C)nn(-c4ccc(C)cc4)c3Cl)c(C)nn2-c2ccc(Cl)cc2)cc1 | 21% | 18.9% | 36.7% |  |  |  |  | 
Cc1ccc(S(=O)(=O)c2c(/C=N/OCc3ccc(Cl)nc3)c(C)nn2-c2ccccc2)cc1 | 28% | 9% | 45% |  |  |  |  | 
COc1ccc(S(=O)(=O)c2c(/C=N/OCc3ccc(Cl)nc3)c(C)nn2-c2ccccc2)cc1 | 29.8% | 15.6% | 30.1% |  |  |  |  | 
Cc1nn(-c2ccccc2)c(S(=O)(=O)c2ccc(F)cc2)c1/C=N/OCc1ccc(Cl)nc1 | 40.2% | 21.7% | 20.6% |  |  |  |  | 
Cc1nn(-c2cccc(Cl)c2)c(S(=O)(=O)c2ccc(F)cc2)c1/C=N/OCc1ccc(Cl)nc1 | 12.9% | 11% | 30% |  |  |  |  | 
Cc1ccc(S(=O)(=O)c2c(/C=N/OCc3ccc(Cl)nc3)c(C)nn2-c2ccc(Cl)cc2)cc1 | 31.3% | 9.2% | 33.3% |  |  |  |  | 
COc1ccc(S(=O)(=O)c2c(/C=N/OCc3ccc(Cl)nc3)c(C)nn2-c2ccc(Cl)cc2)cc1 | 16.4% | 3.6% | 30.9% |  |  |  |  | 
Cc1nn(-c2ccc(Cl)cc2)c(S(=O)(=O)c2ccc(F)cc2)c1/C=N/OCc1ccc(Cl)nc1 | 42.2% | 7.7% | 44.1% |  |  |  |  | 
Cc1ccc(-n2nc(C)c(/C=N/OCc3ccc(Cl)nc3)c2S(=O)(=O)c2ccc(F)cc2)cc1 | 28.2% | 22% | 11% |  |  |  |  | 
Cc1ccc(Sc2c(/C=N/OCc3ccc(Cl)nc3)c(C)nn2-c2ccccc2)cc1 | 31.3% | 47% | 90.4% | 69.2% | 76% | 58.7 µg/mL | 55.1% | 40.1%
COc1ccc(Sc2c(/C=N/OCc3ccc(Cl)nc3)c(C)nn2-c2ccccc2)cc1 | 16.4% | 26.6% | 71.2% | 48.9% | 65% | 115 µg/mL | 41% | 32%
Cc1nn(-c2ccccc2)c(Sc2ccc(F)cc2)c1/C=N/OCc1ccc(Cl)nc1 | 18.9% | 24% | 65.9% |  |  |  |  | 
Cc1nn(-c2cccc(Cl)c2)c(Sc2ccc(F)cc2)c1/C=N/OCc1ccc(Cl)nc1 | 28.6% | 34.3% | 61.7% |  |  |  |  | 
Cc1ccc(Sc2c(/C=N/OCc3ccc(Cl)nc3)c(C)nn2-c2ccc(Cl)cc2)cc1 | 37.7% | 26% | 61.2% |  |  |  |  | 
COc1ccc(Sc2c(/C=N/OCc3ccc(Cl)nc3)c(C)nn2-c2ccc(Cl)cc2)cc1 | 22% | 12.9% | 34.5% |  |  |  |  | 
Cc1nn(-c2ccc(Cl)cc2)c(Sc2ccc(F)cc2)c1/C=N/OCc1ccc(Cl)nc1 | 43.5% | 37.3% | 80.6% | 53% | 65.7% | 65.3 µg/mL | 51.2% | 40.6%
CNCC(=O)N[C@@H](CO)C(=O)N[C@H]1[C@H](O)[C@@H](O)[C@H](n2ccc(N)nc2=O)O[C@@H]1C(N)=O [NINGNANMYCIN] | 57% | 54.8% | 98% | 72% | 81.1% | 52.7 µg/mL | 59.9% | 44%
